Assay results reported in ChEMBL document CHEMBL4190330, “Discovery of Potent and Selective A2A Antagonists with Efficacy in Animal Models of Parkinson's Disease and Depression” (ACS Med Chem Lett, 2017).

What was measured:
[1] = Metabolic stability in human liver microsomes; assay type: ADME, microsome
Adenosine receptor A2a [2] = biological target: T1, Adenosine receptor A2a (Homo sapiens, UniProt P29274); assay: Displacement of [3H]ZM241385 from human A2A receptor expressed in HEK293 cell membranes after 90 mins radioligand binding assay
Summary of the method: (§1)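 Membranes from HEK-293 cells overexpressing the relevant human adenosine receptor subtype; all points in triplicate; Ki derived from 8-concentration IC50 curves.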

[3] = Metabolic stability in rat liver microsomes; assay type: ADME, microsome
[4] = biological target: T2, Adenosine receptor A1 (Homo sapiens) (UniProt P30542); assay: Displacement of [3H]-DPCPX from human A1 receptor expressed in HEK293 cell membranes at 1 uM after 90 mins radioligand binding assay relative to control
T2 sequence (whole entry): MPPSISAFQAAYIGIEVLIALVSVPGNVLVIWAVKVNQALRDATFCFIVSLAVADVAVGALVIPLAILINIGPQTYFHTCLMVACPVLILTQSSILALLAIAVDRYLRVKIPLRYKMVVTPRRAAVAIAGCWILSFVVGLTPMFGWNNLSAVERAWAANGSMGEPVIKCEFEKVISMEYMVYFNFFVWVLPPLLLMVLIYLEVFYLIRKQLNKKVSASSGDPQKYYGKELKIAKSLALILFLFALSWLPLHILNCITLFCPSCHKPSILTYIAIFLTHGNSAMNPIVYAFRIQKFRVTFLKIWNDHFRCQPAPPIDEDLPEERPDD

Adenosine receptor A2a [5] = biological target: Adenosine receptor A2a (Rattus norvegicus, UniProt P30543); assay: Antagonist activity at rat A2A receptor assessed as reduction in CGS-21680-induced cAMP level pretreated for 15 mins followed by CGS-21680 addition measured after 30 mins by HTRF assay; assay type: functional
Summary of the method: (§2)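 HTRF-based cAMP functional assay; each compound tested at 12 concentrations, every point in triplicate; Ki given as mean of two independent experiments (n=2).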

Adenosine receptor A2a [6] = biological target: T1, Adenosine receptor A2a; assay: Antagonist activity at human A2A receptor expressed in HEK293 cell membranes assessed as reduction in CGS-21680-induced cAMP level pretreated for 15 mins followed by CGS-21680 addition measured after 30 mins by HTRF assay; assay type: functional, cell-based; summary of the method: as §2
[7] = Solubility of the compound at pH 7.4; assay type: physicochemical; conditions: buffer
Homo sapiens [8] = organism: Homo sapiens; assay: Selectivity ratio of Ki for displacement of [3H]-MRS-1754 from human A2B receptor expressed in HEK293 cell membranes to Ki for displacement of [3H]ZM241385 from human A2A receptor expressed in HEK293 cell membranes
Summary of the method: (§3)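 Radioligand binding used membranes from HEK-293 cells overexpressing each human adenosine receptor isoform. Points were run in triplicate, and 8-concentration IC50 curves were plotted to give Ki. The selectivity value is the Ki at the off-target isoform divided by the Ki at hA2A.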

Adenosine receptor A1 = biological target: T3, Adenosine receptor A1 (Homo sapiens, UniProt P30542); assay: Displacement of [3H]-DPCPX from human A1 receptor expressed in HEK293 cell membranes after 90 mins radioligand binding assay; summary of the method: as §1
T3 sequence (P30542 whole entry): T2 sequence (whole entry)

Homo sapiens [9] = organism: Homo sapiens; assay: Selectivity ratio of Ki for displacement of [3H]-DPCPX from human A1 receptor expressed in HEK293 cell membranes to Ki for displacement of [3H]ZM241385 from human A2A receptor expressed in HEK293 cell membranes; summary of the method: as §3
Homo sapiens [10] = organism: Homo sapiens; assay: Selectivity ratio of Ki for displacement of [3H]-HEMADO from human A3 receptor expressed in HEK293 cell membranes to Ki for displacement of [3H]ZM241385 from human A2A receptor expressed in HEK293 cell membranes; summary of the method: as §3

Sequence of Adenosine receptor A2a (Rattus norvegicus, UniProt P30543) (P30543 whole entry): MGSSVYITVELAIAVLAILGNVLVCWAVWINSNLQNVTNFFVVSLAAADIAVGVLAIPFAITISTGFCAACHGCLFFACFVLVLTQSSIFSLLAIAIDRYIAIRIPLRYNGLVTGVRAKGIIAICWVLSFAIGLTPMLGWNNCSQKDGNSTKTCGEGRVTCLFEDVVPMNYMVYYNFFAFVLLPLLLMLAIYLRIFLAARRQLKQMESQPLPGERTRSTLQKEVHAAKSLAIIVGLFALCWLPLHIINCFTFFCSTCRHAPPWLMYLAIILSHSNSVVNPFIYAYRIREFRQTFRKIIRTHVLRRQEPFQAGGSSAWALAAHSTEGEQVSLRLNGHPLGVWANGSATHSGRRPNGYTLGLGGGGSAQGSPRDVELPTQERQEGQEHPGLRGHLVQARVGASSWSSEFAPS
T1 sequence (P29274 whole entry): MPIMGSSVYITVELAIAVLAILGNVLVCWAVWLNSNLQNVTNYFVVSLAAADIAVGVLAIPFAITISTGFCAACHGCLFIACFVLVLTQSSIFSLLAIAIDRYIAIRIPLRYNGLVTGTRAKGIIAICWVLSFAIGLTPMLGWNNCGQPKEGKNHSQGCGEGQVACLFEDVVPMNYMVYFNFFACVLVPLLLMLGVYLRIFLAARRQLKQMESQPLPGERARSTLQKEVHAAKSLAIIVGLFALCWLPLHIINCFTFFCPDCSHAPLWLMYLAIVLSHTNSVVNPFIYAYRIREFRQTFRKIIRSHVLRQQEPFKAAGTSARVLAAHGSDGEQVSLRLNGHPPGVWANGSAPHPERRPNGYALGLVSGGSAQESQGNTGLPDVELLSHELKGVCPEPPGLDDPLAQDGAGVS

SMILES	Stability [1]	Ki (Adenosine receptor A2a [2]) [nM]	Stability [3]	inhibition [4] [%]	Ki (Adenosine receptor A2a [5]) [nM]	Ki (Adenosine receptor A2a [6]) [nM]	solubility [7] [µM]	Ratio Ki (Homo sapiens [8])	Ki (Adenosine receptor A1) [nM]	Ratio Ki (Homo sapiens [9])	Ratio Ki (Homo sapiens [10])
Cn1c(=O)n(CCN2CCN(c3ccc(C(F)(F)F)cc3)CC2)c2nc(N)n3nc(-c4ccco4)nc3c21	Stable	3.1	Stable	57	–	–	–	–	–	–	–
Cc1ccc(N2CCN(CCn3c(=O)n(C)c4c3nc(N)n3nc(-c5ccco5)nc43)CC2)cc1	Stable	1.4	Stable	45	0.74	1.1	–	–	–	–	–
Cn1c(=O)n(CCN2CCN(c3ccc(OC(F)F)cc3)CC2)c2nc(N)n3nc(-c4ccco4)nc3c21	Stable	1.9	Stable	34	1.07	0.27	–	–	–	–	–
Cn1c(=O)n(CCN2CCN(c3ccc(C#N)cc3)CC2)c2nc(N)n3nc(-c4ccco4)nc3c21	Stable	0.6	Stable	–	1.15	0.3	< 2	> 8000	5000	> 8000	> 8000
Cn1c(=O)n(CCN2CCN(c3ccc(C#N)c(F)c3)CC2)c2nc(N)n3nc(-c4ccco4)nc3c21	Stable	0.5	Stable	50	–	0.4	–	–	–	–	–
COc1ccc(N2CCN(CCn3c(=O)n(C)c4c3nc(N)n3nc(-c5ccco5)nc43)CC2)cn1	Stable	4.5	Stable	61	–	–	–	–	–	–	–
COc1ccc(N2CCN(CCn3c(=O)n(C)c4c3nc(N)n3nc(-c5ccco5)nc43)CC2)cc1	Stable	1	Stable	58	0.58	0.21	–	–	–	–	–
Cc1ccc(N2CCN(CCn3c(=O)n(C)c4c3nc(N)n3nc(-c5ccco5)nc43)CC2)nc1	Stable	1.7	Stable	61	0.65	0.4	–	–	–	–	–
Cn1c(=O)n(CCN2CCN(c3ccc(OC4CC4)cc3)CC2)c2nc(N)n3nc(-c4ccco4)nc3c21	Stable	0.3	Stable	50	–	0.25	–	–	–	–	–
Cn1c(=O)n(CCN2CCN(c3ccc(OC4CCOCC4)cc3)CC2)c2nc(N)n3nc(-c4ccco4)nc3c21	Stable	0.3	Stable	56	–	0.26	–	–	–	–	–
Cn1c(=O)n(CCN2CCN(c3ccc(F)cc3F)CC2)c2nc(N)n3nc(-c4ccco4)nc3c21	Stable	1	Stable	32	–	0.07	–	–	–	–	–
COCCOc1cccc(N2CCN(CCn3c(=O)n(C)c4c3nc(N)n3nc(-c5ccco5)nc43)CC2)c1	Stable	0.5	Stable	63	3.9	0.5	–	–	–	–	–
Cn1c(=O)n(CCN2CCN(c3nc(C(F)(F)F)cs3)CC2)c2nc(N)n3nc(-c4ccco4)nc3c21	Stable	1.2	Stable	58	–	0.9	–	–	–	–	–
COCCOc1cc(F)c(N2CCN(CCn3c(=O)n(C)c4c3nc(N)n3nc(-c5ccco5)nc43)CC2)cc1F	Stable	0.9	Stable	58	–	1.2	–	–	–	–	–
COCCOc1ccc(N2CCN(CCn3c(=O)n(C)c4c3nc(N)n3nc(-c5nccs5)nc43)CC2)cc1	Stable	6.4	Stable	19	11.1	1.2	–	–	–	–	–
COCC(C)Oc1ccc(N2CCN(CCn3c(=O)n(C)c4c3nc(N)n3nc(-c5ccco5)nc43)CC2)cc1 (stereo not given)	Stable	0.4	Stable	56	0.42	1.5	–	–	–	–	–
Cn1c(=O)n(CCN2CCN(c3ccc(OCCOC4CC4)cc3)CC2)c2nc(N)n3nc(-c4ccco4)nc3c21	Stable	2	Stable	66	–	–	–	–	–	–	–
COCCOc1ccc(N2CCN(CCn3c(=O)n(C)c4c3nc(N)n3nc(-c5ccco5)nc43)CC2)cc1	Stable	2	Stable	–	0.28	0.42	< 6	> 3000	1700	850	> 2000
COCCOc1c(F)cc(N2CCN(CCn3c(=O)n(C)c4c3nc(N)n3nc(-c5ccco5)nc43)CC2)cc1F	Stable	0.6	Stable	65	–	–	–	–	–	–	–
Cc1nc2cc(N3CCN(CCn4c(=O)n(C)c5c4nc(N)n4nc(-c6ccco6)nc54)CC3)c(F)cc2o1	Stable	0.4	Stable	48	0.05	0.15	–	–	–	–	–
COCC(C)(C)Oc1ccc(N2CCN(CCn3c(=O)n(C)c4c3nc(N)n3nc(-c5ccco5)nc43)CC2)cc1	Stable	0.5	Stable	36	0.72	2.1	–	–	–	–	–
COCCOc1ccc(N2CCN(CCn3c(=O)n(C)c4c3nc(N)n3nc(-c5ccco5)nc43)CC2)cc1F	Stable	0.7	Stable	68	–	–	–	–	–	–	–
Cn1c(=O)n(CCN2CCN(c3ccc(OC4CCOC4)cc3)CC2)c2nc(N)n3nc(-c4ccco4)nc3c21 (stereo not given)	Stable	0.2	Stable	49	–	0.22	–	–	–	–	–
COc1ccc(N2CCN(CCn3c(=O)n(C)c4c3nc(N)n3nc(-c5ccco5)nc43)CC2)c(F)c1	Stable	0.4	Stable	45	0.06	0.06	–	–	–	–	–
